Activity calls are given as the source filed them.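 How the source made its calls: active means compounds cutting labeled HDL uptake fluorescence whose fitted AC50 is within ten times their top tested dose; inconclusive means flat fit with 30 to 70% inhibition, or poor fit; inactive means the rest.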
Molecular target: Scavenger receptor class B member 1 (Mus musculus) (UniProt Q61009)
Experiment: mSR-BI lipid transfer inhibition in CHO cells – ldlA[mSR-BI] CHO cells, fluorescence, dry powder, set 6, dose response (AID 588828)
Conditions: DiI-HDL uptake fluorescence, 3 h; for activity change, negative = inhibition: at 35 µM (top of the series)
How it was run: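 System: CHO ldlA cells overexpressing mSR-BI scavenger receptor. Reagent: DiI-HDL, 10 µg/mL. Dosing: compound concentration series. Times: overnight cell attachment, then 3 h compound and DiI-HDL exposure at 37 °C. Signal: fluorescence, bottom read, excitation 550 nm, emission 595 nm.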

Chain of Scavenger receptor class B member 1 (Mus musculus) (Q61009 whole entry, looked up): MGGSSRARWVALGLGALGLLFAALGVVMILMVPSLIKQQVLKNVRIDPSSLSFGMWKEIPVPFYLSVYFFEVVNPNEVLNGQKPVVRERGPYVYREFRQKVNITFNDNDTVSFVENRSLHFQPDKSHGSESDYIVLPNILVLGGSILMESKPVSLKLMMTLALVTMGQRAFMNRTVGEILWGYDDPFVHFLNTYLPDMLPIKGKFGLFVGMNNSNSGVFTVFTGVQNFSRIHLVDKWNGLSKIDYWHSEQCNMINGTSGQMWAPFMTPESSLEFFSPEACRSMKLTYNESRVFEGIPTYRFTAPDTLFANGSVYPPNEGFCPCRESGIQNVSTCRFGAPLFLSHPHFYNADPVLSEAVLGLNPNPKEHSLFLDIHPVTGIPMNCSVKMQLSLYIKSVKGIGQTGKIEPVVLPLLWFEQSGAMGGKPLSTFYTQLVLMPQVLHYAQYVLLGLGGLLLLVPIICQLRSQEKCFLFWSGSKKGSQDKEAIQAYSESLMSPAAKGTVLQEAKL

AC50 | activity change, negative = inhibition | SMILES
3.66 nM |  | COCC(=O)N1CCc2cc(-c3csc(NC(=O)c4cc(OC)cc(OC)c4)n3)ccc21
287 nM |  | CCC(=O)N1CCc2cc(-c3csc(NC(=O)c4ccc(F)c(OC)c4)n3)ccc21
43.8 nM |  | C[C@@H]1CN([C@H](C)CO)C(=O)c2cc(NC(=O)Cc3cn(C)c4ccccc34)ccc2O[C@H]1CN(C)S(=O)(=O)c1ccc(Cl)cc1
614 nM |  | CC(=O)N1CCc2cc(-c3nc(NC(=O)c4cccc(OC(F)(F)F)c4)sc3C)ccc21
92.6 nM |  | CCC(=O)N1CCc2cc(-c3csc(NC(=O)c4cccc(OC)c4)n3)ccc21
568 nM |  | Cc1ccc2oc(-c3cccc(NC(=O)c4cc(-n5cnnc5)ccc4Cl)c3)nc2c1
> 22000 nM (inactive) |  | C[C@@H]1CN([C@@H](C)CO)C(=O)Cc2cc(NC(=O)Nc3ccc(C(F)(F)F)cc3)ccc2O[C@@H]1CN(C)S(=O)(=O)c1ccc(Cl)cc1
6.3 nM |  | COc1cc(OC)cc(C(=O)Nc2nc(-c3ccc4c(c3)CCN4C(=O)CN(C)C)cs2)c1
0.927 nM |  | CCNC(=O)N1CCc2cc(-c3csc(NC(=O)c4cc(OC)cc(OC)c4)n3)ccc21

The remaining lines, values behind:

SMILES | AC50 | activity change, negative = inhibition
COc1cc(OC)cc(C(=O)Nc2nc(-c3ccc4c(c3)CCN4C(=O)OC(C)(C)C)cs2)c1 | 6.89 nM | 
COc1ccc(-c2cc(CC(=O)N(C3CCCCC3)C(C)C(=O)NC3CCCC3)no2)cc1OC (stereo unspecified) | 3.19 nM | 
CCCCCCC1CCC/C1=N\NC(N)=S (stereo unspecified) | 18.7 nM | 
CCC(=O)N1CC(C)(C)c2cc(-c3csc(NC(=O)c4cc(OC)cc(OC)c4)n3)ccc21 | 14.2 nM | 
C[C@H](C(=O)NC1CCCC1)N(C(=O)Cn1nnc(-c2ccc3c(c2)OCO3)n1)C1CCCCC1 | 1.22 nM | 
COc1c(NC(=O)C(=O)c2ccc(OCCN3CCOCC3)c3ccccc23)cc(C(C)(C)C)cc1NS(C)(=O)=O |  | inactive
CC(C)(Sc1cc(C(C)(C)C)c(O)c(C(C)(C)C)c1)Sc1cc(C(C)(C)C)c(O)c(C(C)(C)C)c1 |  | inactive

— PubChem BioAssay AID588828 (Broad Institute, 2011)
